ChEMBL document CHEMBL3045023, “Design, synthesis, and antiviral activity evaluation of phenanthrene-based antofine derivatives” (2012)

What was measured:
Assay type in all cases: functional
Tobacco mosaic virus [1] = assay: Antiviral activity against Tobacco mosaic virus (TMV) assessed as inhibition of viral growth at 500 ug/mL; conditions: read-out: GI
In short: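 Leaves of 5–6-growth-stage tobacco were rub-inoculated with TMV juice (5.88 × 10−2 μg/mL), then cut into halves along the main vein. One half was immersed in 500 μg/mL compound and the other in double-distilled water, each for 20 min. Halves were cultured at 25 °C for 72 h, with at least 3 replicates. Inhibition % = (control − treated average lesion number)/control × 100.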

Tobacco mosaic virus [2] = assay: Antiviral activity against Tobacco mosaic virus (TMV) inoculation on Nicotiana tabacum L. whole leaves assessed as virus infection curative effect at 500 ug/mL measured 3 to 4 days post inoculation
In short: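 Whole N. tabacum L. leaves of the same age were inoculated with TMV (6.0 × 10−3 mg/mL), then washed and dried. Compound was then smeared on the left half and solvent on the right half as control. Local lesions were counted 3–4 days post-inoculation, in triplicate. Inhibition % was calculated from average lesion numbers versus control.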

Tobacco mosaic virus [3] = assay: Antiviral activity against Tobacco mosaic virus (TMV) inoculation on Nicotiana tabacum L. whole leaves assessed as virus infection protective effect at 500 ug/mL measured 3 to 4 days post inoculation
In short: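 On N. tabacum L. leaves of the same age, compound was smeared on the left half and solvent on the right half as control. After 12 h, leaves were dusted with silicon carbide, brush-inoculated with TMV (6 × 10−3 mg/mL), then washed. Local lesions were counted 3–4 days later, in triplicate. Inhibition % was calculated from average lesion numbers versus control.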

Tobacco mosaic virus [4] = assay: Antiviral activity against Tobacco mosaic virus (TMV) inoculation on Nicotiana tabacum L. whole leaves assessed as virus inactivation effect at 500 ug/mL measured 3 to 4 days post inoculation
In short: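 TMV was mixed with an equal volume of compound solution for 30 min. The mixture was inoculated on the left half of N. tabacum L. leaves, and virus mixed with solvent on the right half as control. Local lesions were recorded 3–4 days post-inoculation, in triplicate. Inhibition % was calculated from average lesion numbers versus control.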

Structure (SMILES)	inhibition of growth at 500 µg/mL (Tobacco mosaic virus [1]) [%]	Activity (Tobacco mosaic virus [2]) [%]	Activity (Tobacco mosaic virus [3]) [%]	Activity (Tobacco mosaic virus [4]) [%]
COc1cc2cc(C(=O)N3CCC[C@H]3CO)c3cc(OC)c(OC)cc3c2cc1OC	32.8	30.2	25.6	29.5
CCN(CC)C(=O)[C@H]1CCCN1Cc1c(Br)c2ccc(OC)cc2c2cc(OC)c(OC)cc12	35.6	31.6	27.1	26.9
COc1cc2c(Br)c(CN3CCC[C@H]3C(N)=O)c3cc(OC)c(OC)cc3c2cc1OC	44.3	36.6	39.5	42.1
COc1cc2cc(C(=O)N3CCC[C@H]3CBr)c3cc(OC)c(OC)cc3c2cc1OC	21.9	26.7	36.9	27.6
COc1cc2cc(CN3C(=O)CC[C@H]3C(=O)OC(C)(C)C)c3cc(OC)c(OC)cc3c2cc1OC	14.2	16.8	23.5	27.1
CCN(CC)C(=O)[C@@H]1CCCCN1Cc1c(Br)c2cc(OC)c(OC)cc2c2cc(OC)c(OC)cc12	19.7	26.3	28.5	21.5
NC(=O)c1ncn([C@@H]2O[C@H](CO)[C@@H](O)[C@H]2O)n1 [RIBAVIRIN]	38.5	34.5	34.2	32.1
CCN(CC)C(=O)[C@@H]1CCCN1Cc1c(Br)c2cc(OC)c(OC)cc2c2cc(OC)ccc12	23.5	14.2	18.9	15.7
COc1cc2c(Br)c(CN3CCC[C@H]3C(=N)OC(C)(C)C)c3cc(OC)c(OC)cc3c2cc1OC	39.7	40.3	42.2	36.6
COc1cc2cc(CN3CCC[C@H]3CBr)c3cc(OC)c(OC)cc3c2cc1OC	32.1	16.3	21.1	20.3
CCN(CC)C(=O)[C@H]1CCCN1Cc1c(Br)c2cc(OC)c(OC)cc2c2c(Br)c(OC)ccc12	42.6	35.8	39.2	30.2
CCN(CC)C(=O)[C@H]1CCCCN1Cc1c(Br)c2cc(OC)c(OC)cc2c2cc(OC)c(OC)cc12	23.5	14.2	21.7	13.7
COc1cc2cc(CN3CCCCC3)c3cc(OC)c(OC)cc3c2cc1OC	38.4	35.2	35.9	30
COc1cc2c(Br)c(CN3CCC[C@H]3C#N)c3cc(OC)c(OC)cc3c2cc1OC	24.7	18.2	33.3	10.3
COc1cc2cc(C(=O)N3CCC[C@H]3C#N)c3cc(OC)c(OC)cc3c2cc1OC	12.5	15.6	10.3	17.6
CCN(CC)C(=O)[C@@H]1CCCN1Cc1c(Br)c2cc(OC)c(OC)cc2c2cc(OC)c(OC)cc12	17.2	21.6	25.3	22
CCN(CC)C(=O)[C@H]1CCCN1Cc1c(Br)c2cc(OC)c(OC)cc2c2cc(OC)ccc12	35.7	31.4	33.1	27.6
O=C1NCNC(=O)N1	50			
